Bioassay records: PubChem BioAssay, several laboratories
KCC2 mod = KCC2 cotransporter modulators, thallium flux, primary screen, cell-based, HEK293 KCC2, FluoZin-2 fluorescence, MLSMR. B-score of Tl+ flux slope (higher = more flux/activation; lower = inhibition) at 10 µM. hit rate 2.2% among 190,000. KCC2 cells, thallium flux FluoZin-2 fluorescence. Solute carrier family 12 member 5 (Homo sapiens), Q9H2X9;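 active means thallium flux slope and its plate-corrected score both differing from the plate sample mean at a set confidence after two filtering rounds, in either direction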;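 further: slope of fluorescence scaled to starting intensity during 10 to 20 s after thallium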
KCNK3 inh = human KCNK3 channel inhibitors, primary screen, CHO cells, FluxOR thallium flux, B-score; B-score at 10 µM; Potassium channel subfamily K member 3 (Homo sapiens), O14649; hit rate 0.84% among 340,000; FluxOR fluorescence; hits give low values; AID 602410, 2012;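 active means B-score under library mean minus 4 SD, starting fluorescence ratio at most library mean plus 5 SD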;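 further: more negative B-score means stronger inhibition of thallium flux through KCNK3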
hERG protect = hERG rescue from dofetilide block, primary screen, cell-based, CHO-hERG, FluxOR thallium flux, dofetilide IC70; Voltage-gated inwardly rectifying potassium channel KCNH2 (Homo sapiens), Q12809; dofetilide IC70 present; activation (rescue from dofetilide block), less the hit threshold, % at 10 µM; hit rate 0.51% among 310,000; AID 1511, 2009;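 active means activation above the mean of controls blocked by dofetilide plus 5 SD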;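 further: thallium influx through hERG after potassium depolarization seen as dye fluorescence rise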
Target sequence (Q12809 whole entry, looked up): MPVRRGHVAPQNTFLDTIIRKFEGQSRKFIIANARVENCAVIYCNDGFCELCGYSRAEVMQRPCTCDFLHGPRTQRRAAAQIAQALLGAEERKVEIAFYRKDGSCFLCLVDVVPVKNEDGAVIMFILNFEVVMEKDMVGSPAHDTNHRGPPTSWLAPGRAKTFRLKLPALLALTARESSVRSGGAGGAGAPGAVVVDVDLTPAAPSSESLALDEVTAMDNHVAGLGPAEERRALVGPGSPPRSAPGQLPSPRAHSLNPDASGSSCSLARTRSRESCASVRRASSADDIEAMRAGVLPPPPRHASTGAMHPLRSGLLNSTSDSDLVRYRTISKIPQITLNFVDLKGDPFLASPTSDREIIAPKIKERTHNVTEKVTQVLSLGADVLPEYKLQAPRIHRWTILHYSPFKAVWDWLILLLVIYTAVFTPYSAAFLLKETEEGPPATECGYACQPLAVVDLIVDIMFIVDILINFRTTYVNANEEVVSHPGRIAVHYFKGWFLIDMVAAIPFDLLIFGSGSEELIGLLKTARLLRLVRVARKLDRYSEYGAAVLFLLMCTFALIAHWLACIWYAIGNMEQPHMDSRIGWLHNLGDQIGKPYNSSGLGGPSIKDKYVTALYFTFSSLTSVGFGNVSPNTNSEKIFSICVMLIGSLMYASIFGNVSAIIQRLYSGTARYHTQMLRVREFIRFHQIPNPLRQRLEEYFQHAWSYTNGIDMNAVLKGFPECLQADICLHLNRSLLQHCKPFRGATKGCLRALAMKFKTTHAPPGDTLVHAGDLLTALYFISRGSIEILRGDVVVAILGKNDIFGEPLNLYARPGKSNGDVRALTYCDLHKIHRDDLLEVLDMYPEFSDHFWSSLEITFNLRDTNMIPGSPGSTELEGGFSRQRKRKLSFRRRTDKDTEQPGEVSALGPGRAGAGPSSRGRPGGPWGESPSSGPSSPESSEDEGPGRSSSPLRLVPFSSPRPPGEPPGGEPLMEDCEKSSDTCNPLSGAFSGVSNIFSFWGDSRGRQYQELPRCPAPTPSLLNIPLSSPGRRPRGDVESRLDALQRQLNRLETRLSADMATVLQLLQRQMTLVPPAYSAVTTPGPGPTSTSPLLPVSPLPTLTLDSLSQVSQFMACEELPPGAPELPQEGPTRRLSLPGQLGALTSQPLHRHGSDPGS
KCNQ1 block = inhibitors of human KCNQ1 channel, primary screen, cell-based, thallium flux, high-throughput. AID 2642, 2010. hit rate 1.3% among 310,000. B-score at 10 µM. Potassium voltage-gated channel subfamily KQT member 1 (Homo sapiens), P51787. CHO-K1 KCNQ1, FluxOR thallium flux fluorescence; hits give high values;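 active means compounds whose thallium flux B-score, printed positive for inhibition, exceeds three library SD while starting fluorescence stays within three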;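 further: channel opened by potassium depolarization with thallium stimulus after 20 min compound exposure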
KCNQ1 act = potentiators or activators of KCNQ1 channel, primary screen, cell-based, thallium flux, high-throughput. AID 2648, 2010. hit rate 0.35% among 310,000. CHO-K1 KCNQ1, thallium flux FluxOR fluorescence; hits give high values. B-score at 10 µM;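 active means fluorescence ratio B-score, a plate-corrected score, at least three library SD, with initial intensity B-score within 5 SD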
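Doses: Single concentration per compound, DMSO matched to controls | Test system: KCNQ1-transfected CHO-K1 cells | Timing: 90 min dye loading and 20 min compound exposure, both at room temperature | Measured by: Kinetic FluxOR thallium fluorescence, 10-s 1-Hz baseline, 110-s post-stimulus read | Medium: Assay buffer with matched DMSO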
KCNK9 inh = KCNK9 potassium channel inhibitors, primary screen, HEK293 cells, thallium flux; FluxOR thallium flux fluorescence; hits give low values; B-score at 10 µM; hit rate 1.2% among 310,000;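 active means ratio B-score over 3 SD below the library mean, with starting fluorescence within 5 SD of its mean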;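 further: negative B-score means less thallium flux so channel inhibition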
KCC2 sec1 = KCC2 modulators in sodium-free buffer, confirmation, cell-based, HEK293 KCC2, thallium flux, secondary assay; shares compounds with KCC2 mod; FluoZin2 fluorescence; hits give high values; normalised thallium flux (F/F0 slope) at 10 µM; hit rate 15% among 3,700;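 active means thallium flux slope above the same plate's solvent-only control mean plus 3 SD; inconclusive means the two replicate wells disagree; inactive means no significant difference from solvent-only control wells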
KCC2 bumet counter = thallium flux persisting under bumetanide in KCC2 cells, confirmation, counter-screen for KCC2 modulator project, cell-based, HEK293 KCC2, FluoZin2, secondary assay 3 | AID 1714, 2009 | HEK293-KCC2 + bumetanide/ouabain; hits give high values | normalized thallium flux at 10 µM | hit rate 49% among 3,700 | shares compounds with KCC2 mod;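 active means thallium entry rate above the same plate's blocked-transporter control wells by more than 3 SD; inconclusive means the two repeat wells disagree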;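 further: raw slope of fluorescence over initial fluorescence between 10 and 20 s after thallium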
KCC2 secondary2 = KCC2 modulators without ouabain present, confirmation, cell-based, HEK293 KCC2, thallium flux, FluoZin2, secondary assay 2. shares compounds with KCC2 mod. thallium flux FluoZin2 fluorescence; actives lie on both sides; F/F0 rise rate, 10–20 s post-thallium. normalized thallium flux at 10 µM. hit rate 23% among 3,700. AID 1715, 2009;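 active means thallium flux slope more than 3 SD above or below the plate's solvent-only control mean, mostly below; inconclusive means the two repeat wells disagreed; inactive means no significant shift from solvent-only controls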;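 further: raw slope with 0.1% DMSO as baseline and bumetanide as block control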
HEK counter1 = thallium flux modulation in parental HEK cells, confirmation, counter-screen for KCC2 modulator project, cell-based, counterscreen 1; shares compounds with KCC2 mod; HEK293 parental cells, thallium flux FluoZin2, ouabain; baseline-ratio fluorescence slope, 10–20 s after thallium; thallium flux rate (normalised fluorescence) at 10 µM; hit rate 46% among 3,700; AID 1716, 2009;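 active means thallium flux rate significantly above the same plate's solvent-only control wells, beyond their mean plus 3 SD; inconclusive means the two replicate wells gave conflicting results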
KCC2 retest ouab = KCC2 inhibitors and activators, ouabain retest, confirmation, HEK-KCC2 cells; shares compounds with KCC2 mod; HEK293-KCC2, thallium flux FluoZin2 fluorescence; bidirectional: low = inhibitor, high = activator; raw Tl+ flux slope (below DMSO = inhibition, above = activation) at 10 µM; hit rate 48% among 3,700; AID 1717, 2009;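 active means thallium flux slope beyond 3 SD from same-plate DMSO control mean in most replicates, usually higher, sometimes lower; inconclusive means repeat tests gave conflicting results; inactive means no significant difference from controls in most replicates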;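 further: slope of initial-normalized fluorescence between seconds 10 and 20 after thallium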
HEK counter2 = native HEK Tl+ uptake effects, second counter-screen – HEK cells, counterscreen 2, counter-screen for KCC2 modulator project, confirmation; shares compounds with KCC2 mod; HEK293 parental, thallium flux FluoZin-2 fluorescence slope; thallium flux slope at 10 µM; hit rate 33% among 3,700;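 active means thallium flux slope above the same plate's solvent-control mean plus 3 SD in both duplicate wells; inconclusive means duplicate wells that disagreed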;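 further: run without ouabain in cells lacking the KCC2 cotransporter; slope of fluorescence scaled to its starting value between 10 and 20 s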
Numbers without * were called inactive. In the library only some 4.1% were active in any assay of this set; here they are far more common.

Screening O=C(c1cc(=O)[nH]c2ccccc12)N(Cc1nnc(-c2ccccc2Cl)o1)C1CC1 returned KCNK3 inh inactive, hERG protect -25, KCNQ1 block inactive, KCNQ1 act inactive and KCNK9 inh inactive.
Screening CCN(C(=S)NC(=O)CCc1ccccc1)c1ccccc1 returned KCC2 mod 4.7*, KCNK3 inh inactive, hERG protect -6, KCNQ1 block inactive, KCNQ1 act inactive, KCNK9 inh inactive, KCC2 sec1 inconclusive, KCC2 bumet counter 0.051*, KCC2 secondary2 0.034, HEK counter1 0.017*, KCC2 retest ouab 0.042* and HEK counter2 0.013*.
CC(=O)Oc1cccc(N2C(=O)C3C(C2=O)C2C=CC3C23CC3)c1 (stereo not given) was read as KCC2 mod -0.52, KCNK3 inh inactive, hERG protect -13, KCNQ1 block inactive, KCNQ1 act inactive and KCNK9 inh inactive.
Screening CSc1ccccc1NC(=S)Nc1ccccc1C(F)(F)F returned KCC2 mod 4.7*, KCNK3 inh inactive, hERG protect -12, KCNQ1 block inactive, KCNQ1 act inactive, KCNK9 inh inactive, KCC2 sec1 0.0075, KCC2 bumet counter 0.011*, KCC2 secondary2 0.033, HEK counter1 0.013*, KCC2 retest ouab inconclusive and HEK counter2 0.012.
O=c1ccc(=O)n(CCc2ccccn2)[nH]1 was read as KCNK3 inh inactive.
Cn1c(CNc2ccc(Cl)cc2)nc2ccccc21 was read as KCNK3 inh inactive, hERG protect -10, KCNQ1 block inactive, KCNQ1 act inactive and KCNK9 inh inactive.
Screening Cc1cc(Cl)cc(Cl)c1OCCOc1cccc2cccnc12 returned KCC2 mod -7*, KCNK3 inh inactive, hERG protect -3, KCNQ1 block inactive, KCNQ1 act inactive, KCNK9 inh inactive, KCC2 sec1 0.0057, KCC2 bumet counter 0.0045, KCC2 secondary2 0.029, HEK counter1 0.0081, KCC2 retest ouab 0.018 and HEK counter2 0.011.
CC(C)Cn1c(-c2ccc(C#N)cc2)nc2c1c(=O)[nH]c(=O)n2CC(C)C was read as KCNK3 inh inactive, hERG protect -9, KCNQ1 block inactive, KCNQ1 act inactive, KCNK9 inh inactive, KCC2 sec1 0.01, KCC2 bumet counter 0.0047, KCC2 secondary2 0.032, HEK counter1 0.0075, KCC2 retest ouab 0.019 and HEK counter2 0.01.
`CCSC(=S)c1c(C)[nH]n(-c2ccccc2)c1=O` gave KCC2 mod 101*, KCNK3 inh inactive, hERG protect 1, KCNQ1 block inactive, KCNQ1 act inactive, KCNK9 inh inactive, KCC2 sec1 0.046*, KCC2 bumet counter 0.1*, KCC2 secondary2 0.04, HEK counter1 0.061*, KCC2 retest ouab 0.067* and HEK counter2 0.028*.
For S=C(NCCc1ccccc1)NCc1cccs1 the results were KCC2 mod -4.4*, KCNK3 inh inactive, hERG protect -5, KCNQ1 block inactive, KCNQ1 act inactive, KCNK9 inh inactive, KCC2 sec1 0.019, KCC2 bumet counter 0.0045, KCC2 secondary2 0.025*, HEK counter1 0.007, KCC2 retest ouab 0.014 and HEK counter2 0.0099.
Cc1cccc(OCc2n[nH]c(=S)n2Cc2ccccc2)c1 was read as KCC2 mod 8.9*, KCNK3 inh inactive, hERG protect -9, KCNQ1 block inactive, KCNQ1 act inactive, KCNK9 inh inactive, KCC2 sec1 0.013*, KCC2 bumet counter 0.062*, KCC2 secondary2 0.033, HEK counter1 0.018*, KCC2 retest ouab 0.026 and HEK counter2 0.012*.
Screening N#Cc1c(-c2c(Cl)cccc2Cl)noc1/C=C/Nc1ccc(C(=O)O)cc1 returned KCC2 mod -5.8*, KCNK3 inh inactive, hERG protect -13, KCNQ1 block inactive, KCNQ1 act inactive, KCNK9 inh inactive, KCC2 sec1 0.0066, KCC2 bumet counter 0.0045, KCC2 secondary2 0.025*, HEK counter1 inconclusive, KCC2 retest ouab 0.013* and HEK counter2 0.0097.
CCOC(=O)C1=C(C)Nc2nnnn2C1c1cccnc1 (stereo not given) was read as KCNK3 inh inactive, hERG protect -8, KCNQ1 block inactive, KCNQ1 act inactive, KCNK9 inh inactive, KCC2 sec1 0.0066, KCC2 bumet counter 0.004, KCC2 secondary2 0.028, HEK counter1 0.0074, KCC2 retest ouab 0.018 and HEK counter2 0.01.
`S=c1[nH]nc(Nc2ccccc2Cl)s1` gave KCC2 mod -5.3*, KCNK3 inh inactive, hERG protect -1, KCNQ1 block inactive, KCNQ1 act inactive, KCNK9 inh inactive, KCC2 sec1 0.0041*, KCC2 bumet counter 0.0094*, KCC2 secondary2 0.022*, HEK counter1 0.012*, KCC2 retest ouab 0.012* and HEK counter2 0.014*.
